Assay outcomes from PubChem.
JMJD2C inh – inhibitors of GASC-1 histone demethylase, primary screen, biochemical, fluorescence, DELFIA europium; inhibition, % at 2.35 µM; 330,000 tested, 0.069% active; GST-JMJD2C(1-420) H3K9me3 demethylation; AID 2099, 2009;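 active = more than half of a compound's replicate wells show inhibition beyond 50%, single wells judged on their own value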;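 note: signal counts dimethyl H3K9 product captured on neutravidin plate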
AHR activator – AHR activators, primary screen, cell-based, luminescence, luciferase reporter, human; AID 2796, 2010; 320,000 tested, 2.5% active; activation, % at 5 µM; AHR-responsive luciferase reporter cells; Aryl hydrocarbon receptor (Homo sapiens), P35869; in the data active = activation above about 47%
Target sequence (P35869 whole entry, looked up): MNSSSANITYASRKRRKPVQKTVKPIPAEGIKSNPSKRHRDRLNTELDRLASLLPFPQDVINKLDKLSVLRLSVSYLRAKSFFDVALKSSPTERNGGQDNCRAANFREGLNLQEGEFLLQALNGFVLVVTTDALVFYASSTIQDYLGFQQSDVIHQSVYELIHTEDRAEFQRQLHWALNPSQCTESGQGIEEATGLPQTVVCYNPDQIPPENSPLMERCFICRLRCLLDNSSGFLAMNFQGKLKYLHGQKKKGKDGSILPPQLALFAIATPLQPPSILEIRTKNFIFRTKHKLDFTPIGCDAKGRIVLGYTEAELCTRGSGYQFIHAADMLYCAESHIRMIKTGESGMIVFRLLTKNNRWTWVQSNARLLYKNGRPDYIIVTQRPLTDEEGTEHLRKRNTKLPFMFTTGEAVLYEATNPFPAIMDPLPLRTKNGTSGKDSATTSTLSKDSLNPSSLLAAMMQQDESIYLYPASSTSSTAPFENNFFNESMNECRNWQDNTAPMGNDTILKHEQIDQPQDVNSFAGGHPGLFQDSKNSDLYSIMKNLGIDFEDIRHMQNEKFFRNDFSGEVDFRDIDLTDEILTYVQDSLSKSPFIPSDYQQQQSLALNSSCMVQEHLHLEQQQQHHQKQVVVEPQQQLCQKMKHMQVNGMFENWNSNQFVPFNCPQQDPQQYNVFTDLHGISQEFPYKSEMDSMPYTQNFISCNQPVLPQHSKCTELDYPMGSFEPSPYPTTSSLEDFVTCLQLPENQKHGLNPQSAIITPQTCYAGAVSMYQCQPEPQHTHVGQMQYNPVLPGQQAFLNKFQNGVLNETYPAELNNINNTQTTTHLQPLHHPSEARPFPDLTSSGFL
SR-BI HDL uptake – inhibitors of SR-BI mediated HDL lipid uptake, primary screen, ldlA[mSR-BI] cells, fluorescence, single point | Scavenger receptor class B member 1 (Mus musculus), Q61009 | ldlA[mSR-BI] CHO cells, DiI-HDL uptake fluorescence, 3 h | inhibition, % at 12.5 µM | 320,000 tested, 0.96% active;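 active = mean replicate inhibition of at least 70% and a set share of replicates each scoring 70 or more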
GAA850 FXN act – FXN promoter activators, primary screen, cell-based, luciferase luminescence, HEK293 lucGAA850 | activation, % at 6 µM | HEK293 lucGAA850 FXN promoter luciferase reporter, 24 h; percent of 10 µM SAHA response | 360,000 tested, 0.56% active;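 active = activation above the average of all compounds screened plus 3 SD, cutoff fixed separately per campaign, cut at about 7.5% in these data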
SR-BI uptake up – activators of SR-BI mediated DiI-HDL uptake, primary screen, ldlA[mSR-BI] CHO cells, DiI fluorescence | 3 h; 100 = double the neutral-control signal | AID 504775, 2011 | activation, % at 12.5 µM | 320,000 tested, 0.096% active;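 active = mean replicate activation of at least 60% and every replicate at or above 60%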
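material = CHO ldlA[mSR-BI] cells | medium = Ham's F12 with 0.5% BSA, HEPES 25 mM, pH 7.4 | reagent = fluorescent DiI-HDL, 10 µg/mL final | compound dosing = single-point compound dose | incubation = 3 h, 37 °C | measured by = bottom-read fluorescence, 550/595 nm | measure = HDL uptake via cellular fluorescence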
AHR act confirm – AHR activators, confirmation, cell-based, luminescence, luciferase reporter, human. shares compounds with AHR activator. human cells, AHR-responsive luciferase reporter. activation, % at 9 µM. 2,300 tested, 87% active. AID 2845, 2010; in the data active = activation above about 49%;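 note: HepG2 hepatoma cells carrying a DRE-driven firefly luciferase reporter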
PXR act counter – human PXR activators, counter-screen for AHR activator project, cell-based, luciferase luminescence. shares compounds with AHR activator. cell-based PXR reporter. activation, % at 11.6 µM. 2,300 tested, 88% active; in the data active = activation above about 11%;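 note: human hepatoma DPX-2 cells expressing full-length human PXR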
Large screens that a line does not name were inactive (follow-up assays come after a bar, where shown). An excerpt weighted towards active compounds, which were near 3.7% of everything screened.

O=S(=O)(c1ccc(SCCOc2cccc(Br)c2)nc1)N1CCCC1	none
Cc1cc(=O)[nH]c(S/C=C/c2ccccc2)n1	AHR activator 118 | AHR act confirm 102 | PXR act counter 26
COC(=O)Nc1nn(-c2ccc(Cl)cc2)c(=O)c(C#N)c1C	AHR activator 96 | AHR act confirm inactive | PXR act counter 14
COc1ccc(-c2cc3cc(OC)c(OC)cc3c(C)n2)cc1C	AHR activator 96 (no result: SR-BI HDL uptake, SR-BI uptake up) | AHR act confirm 58 | PXR act counter 29
CCN(CC)c1ccc(NS(=O)(=O)c2cn(C)c(=O)n(C)c2=O)c(C)c1	none
O=C(O)Cn1nc(-c2ccccc2)cc1-c1ccccc1	none
Cc1ccc(S(=O)(=O)N2CCN(C(=O)COC(=O)/C=C/c3ccc([N+](=O)[O-])cc3)CC2)c(C)c1	none
Cc1ccc(C(=O)N/N=C/c2ccc(-c3ccccc3[N+](=O)[O-])o2)cn1	AHR activator 93 | AHR act confirm 109 | PXR act counter 16
Fc1cc(Br)ccc1Nc1nc2ccccc2n2nnnc12	AHR activator 131 | AHR act confirm 125 | PXR act counter 28
O=c1c2ccccc2oc2nc(-c3ccco3)n(-c3ccccc3)c(=O)c12	AHR activator 95 | AHR act confirm 148 | PXR act counter 33
Cc1ccccc1NC(=O)c1cc(=O)c2ccccc2o1	none
CCc1nnc(NC(=O)/C=C/c2ccco2)s1	AHR activator 93 | AHR act confirm 59 | PXR act counter 58
O=C(NCc1cccnc1)c1cnc2sccn2c1=O	AHR activator 81 (no result: SR-BI HDL uptake, SR-BI uptake up) | AHR act confirm inactive | PXR act counter inactive
Cc1ccccc1NS(=O)(=O)c1cc(C(=O)Nc2cccnc2)ccc1C	AHR activator 83 | AHR act confirm 70 | PXR act counter 104
COc1cc2ccccc2cc1C(=O)Nc1ccc(C)cc1	AHR activator 83 | AHR act confirm 92
Cc1ccc(NC(=O)C2CCN(c3ncnc4c3nc3n4CCCCC3)CC2)nc1	none
Brc1ccc(-c2nc(-c3ccccc3)no2)o1	AHR activator 124 | AHR act confirm 148 | PXR act counter 19
Cc1cc(C)c(O)c(-c2cc(C(=O)Nc3c(C)n(C)n(-c4ccccc4)c3=O)[nH]n2)c1	none (no result: SR-BI HDL uptake, SR-BI uptake up)
COc1cc(/C=C/C(=O)OCC(=O)c2c(N)n(C)c(=O)n(C)c2=O)ccc1OC(F)F	none
Cc1oc2c(cc(NS(=O)(=O)c3cccs3)c3ccccc32)c1C(=O)OC(C)C	AHR activator 92 | AHR act confirm 92 | PXR act counter 162
COc1ccc(S(=O)(=O)N(C)C(C)CCc2ccco2)cc1 (stereo not given)	none
O=C(Nc1ccc2c(c1)OCO2)c1ccc(Br)c(S(=O)(=O)N2CCCC2)c1	AHR activator 87 | AHR act confirm inactive | PXR act counter 154
COc1ccc(C(CC(=O)NC(C)c2ccc(-c3ccccc3)cc2)NC(C)=O)cc1 (stereo not given)	none
N/C(=N\OC(=O)c1cc(Br)ccc1Cl)c1ccccn1	AHR activator 108 | AHR act confirm 61 | PXR act counter 12
CCCn1nc(NC(=O)c2ccco2)c2cc3ccccc3nc21	none
O=C1NC(c2ccc(Br)cc2)Nc2ccccc21 (stereo not given)	AHR activator 80 | AHR act confirm 62 | PXR act counter 22
Cc1cc(C)c(C(=O)COC(=O)c2cccnc2Cl)c(C)c1	none
CN(C)c1ccc(/C=N\NC(=O)c2csnn2)cc1	AHR activator 111 | AHR act confirm 55 | PXR act counter 10
CSc1nc(C(=O)N2CCCC(Nc3ccc(C)c(C)c3)C2)cs1 (stereo not given)	AHR activator 108 | AHR act confirm 75 | PXR act counter 119
O=C(Nc1cccnc1)Nc1ccc2c(c1)OCO2	AHR activator 85 | AHR act confirm 91 | PXR act counter 16
CCn1cnc2cc(NCc3nc4ccccc4n3C)ccc21	AHR activator 93 | AHR act confirm 65 | PXR act counter 83
NC(=O)c1cc2ccccc2o/c1=N\NC(=O)c1ccncc1	AHR activator 127 | AHR act confirm 137 | PXR act counter 15
COc1ccc(C(=O)Nc2ccc3ccccc3c2)c(OC)c1	AHR activator 85 | AHR act confirm 96 | PXR act counter inactive
COc1ccc(-c2csc(NC(=O)C3CSC4(C)CCC(=O)N34)n2)cc1OC (stereo not given)	none
CCn1cnc2cc(NCc3ccc(C)cc3)ccc21	none
O=C(O)CNC(=S)N(Cc1ccccc1)Cc1cccnc1	none
Cc1ccc(CNc2ccc3c(c2)ncn3C(C)C)cc1	none (no result: SR-BI HDL uptake, SR-BI uptake up)
Cn1ccc2cc(NC(=O)Nc3cccnc3)ccc21	AHR activator 89 | AHR act confirm 55 | PXR act counter 21
Cc1cc(C)c(NC(=O)COC(=O)/C=C/c2cccs2)c(C)c1	none
CCc1ccccc1NC(=S)Nn1cnnc1	none (no result: AHR activator)
CC(C)n1cnc2cc(NCc3nc4ccccc4n3C)ccc21	AHR activator 91 | AHR act confirm 86 | PXR act counter 128
OC1(c2nc3ccccc3[nH]2)CCCCC1	none
Cc1cc(C)nc(SCCN2CCCCC2)n1	SR-BI uptake up inconclusive
COc1ccc(-c2cc(C(=O)Nc3c(C)n(C)n(-c4ccccc4)c3=O)c3ccccc3n2)cc1	none (no result: SR-BI HDL uptake, SR-BI uptake up)
CCN(C(=O)CSc1nnc(-c2ccco2)n1CC)c1c(N)n(Cc2ccccc2)c(=O)[nH]c1=O	none (no result: SR-BI uptake up)
Cc1ccc(/C=N/NC(=O)c2cccs2)s1	AHR activator 130 | AHR act confirm inactive | PXR act counter 28
N#C/C(=C\N1CCCCC1)S(=O)(=O)c1ccc(Cl)cc1	none (no result: SR-BI HDL uptake, SR-BI uptake up)
CCC(=O)Nc1ccc(Cl)c(NC(=S)NC(=O)c2cc3ccccc3o2)c1	none
Cc1cc(C)cc(NC(=O)N2CCN(C/C=C/c3ccccc3)CC2)c1	none
COc1ccccc1Cc1nc(-c2ccc(Br)o2)no1	AHR activator 119 | AHR act confirm 113 | PXR act counter 43
COc1ccc(-c2csc(-c3cccs3)n2)c(OC)c1	AHR activator 80 | AHR act confirm 119 | PXR act counter 39
